Measured values published in ChEMBL document CHEMBL3994637, “Broad spectrum anti-infective properties of benzisothiazolones and the parallels in their anti-bacterial and anti-fungal effects” (Bioorg Med Chem Lett, 2017).
Values after ≈ are worked out from the molar mass of the structure shown.

Key:
Format in all cases: functional
[1] = system: Candida albicans; assay: Anti-fungal activity against Candida albicans after 48 hrs by broth microdilution method
[2] = system: Cryptococcus neoformans; assay: Anti-fungal activity against Cryptococcus neoformans after 48 hrs by broth microdilution method
[3] = system: Sporothrix schenckii; assay: Anti-fungal activity against Sporothrix schenckii after 48 hrs by broth microdilution method
[4] = system: Trichophyton mentagrophytes; assay: Anti-fungal activity against Trichophyton mentagrophytes after 48 hrs by broth microdilution method
[5] = system: Aspergillus fumigatus; assay: Anti-fungal activity against Aspergillus fumigatus after 48 hrs by broth microdilution method
[6] = system: Candida parapsilosis; assay: Anti-fungal activity against Candida parapsilosis ATCC 22019 after 48 hrs by broth microdilution method; conditions: Lodderomyces parapsilosis, ATCC 22019, 48 h
[7] = system: Staphylococcus aureus; assay: Antibacterial activity against Staphylococcus aureus ATCC 25923 by broth microdilution method
[8] = system: Staphylococcus aureus; assay: Antibacterial activity against methicillin-resistant Staphylococcus aureus ATCC 700699 by broth microdilution method; conditions: Mu50
[9] = system: Staphylococcus aureus; assay: Antibacterial activity against Staphylococcus aureus ATCC 29213 by broth microdilution method
[10] = system: Escherichia coli; assay: Antibacterial activity against Escherichia coli ATCC 9637 by broth microdilution method; conditions: W
In short: (§1)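 Bacteria were tested by the NCCLS method in Mueller Hinton broth, with gentamicin and norfloxacin as reference drugs.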

[11] = system: Pseudomonas aeruginosa; assay: Antibacterial activity against Pseudomonas aeruginosa ATCC BAA-427 by broth microdilution method; in short: as §1
[12] = system: Klebsiella pneumoniae; assay: Antibacterial activity against Klebsiella pneumoniae ATCC 27736 by broth microdilution method; in short: as §1
[13] = system: Plasmodium falciparum; assay: Antimalarial activity against chloroquine-sensitive Plasmodium falciparum 3D7 after 72 hrs by SYBR Green-1 staining based fluorescence assay; conditions: 3D7, 72 h

Compound | MIC [1] | MIC [2] | MIC [3] | MIC [4] | MIC [5] | MIC [6] | IC50 [7] | MIC [7] | IC50 [8] | MIC [8] | IC50 [9] | MIC [9] | IC50 [10] | MIC [10] | IC50 [11] | MIC [11] | IC50 [12] | MIC [12] | IC50 [1] | IC50 [2] | further results
OC(Cn1cncn1)(Cn1cncn1)c1ccc(F)cc1F [FLUCONAZOLE] | 1 µg/mL (≈ 3.27 µM) | 2 µg/mL (≈ 6.53 µM) | 2 µg/mL (≈ 6.53 µM) | > 32 µg/mL | > 32 µg/mL | 2 µg/mL (≈ 6.53 µM) |  |  |  |  |  |  |  |  |  |  |  |  |  |  | 
C[C@@H]1[C@H](O)[C@@H](C)/C=C/C=C/C=C/C=C/C=C/C=C/C=C/[C@H](O[C@@H]2O[C@H](C)[C@@H](O)[C@H](N)[C@@H]2O)C[C@@H]2O[C@](O)(C[C@@H](O)C[C@@H](O)[C@H](O)CC[C@@H](O)C[C@@H](O)CC(=O)O[C@H]1C)C[C@H](O)[C@H]2C(=O)O [AMPHOTERICIN B] | 0.016 µg/mL (≈ 0.0173 µM) | 0.125 µg/mL (≈ 0.135 µM) | 0.25 µg/mL (≈ 0.271 µM) | 0.25 µg/mL (≈ 0.271 µM) | 0.5 µg/mL (≈ 0.541 µM) | 0.016 µg/mL (≈ 0.0173 µM) |  |  |  |  |  |  |  |  |  |  |  |  |  |  | 
CC[C@H](C)[C@@H](C(=O)OC)n1sc2ccccc2c1=O | 2.5 µg/mL (≈ 8.95 µM) | 8.3 µg/mL (≈ 29.7 µM) | 18.2 µg/mL (≈ 65.1 µM) | > 50 µg/mL | 12.5 µg/mL (≈ 44.7 µM) | 4.5 µg/mL (≈ 16.1 µM) | 2 µg/mL (≈ 7.16 µM) | 4.2 µg/mL (≈ 15 µM) | 0.43 µg/mL (≈ 1.54 µM) | 0.89 µg/mL (≈ 3.19 µM) | 2.1 µg/mL (≈ 7.52 µM) | 4.3 µg/mL (≈ 15.4 µM) | > 50 µg/mL | > 50 µg/mL | > 50 µg/mL | > 50 µg/mL | > 50 µg/mL | > 50 µg/mL | 1.6 µg/mL (≈ 5.73 µM) | 7.3 µg/mL (≈ 26.1 µM) | IC50 [3]: 4.7 µg/mL (≈ 16.8 µM); IC50 [4]: > 50 µg/mL; IC50 [6]: 3.1 µg/mL (≈ 11.1 µM); IC50 [13]: > 2000 nM
COC(=O)[C@H](c1ccccc1)n1sc2ccccc2c1=O | > 50 µg/mL | > 50 µg/mL | > 50 µg/mL | > 50 µg/mL | > 50 µg/mL | > 50 µg/mL | 1.1 µg/mL (≈ 3.67 µM) | 1.5 µg/mL (≈ 5.01 µM) | 2.6 µg/mL (≈ 8.69 µM) | 4.2 µg/mL (≈ 14 µM) | 13.5 µg/mL (≈ 45.1 µM) | 18.7 µg/mL (≈ 62.5 µM) | > 50 µg/mL | > 50 µg/mL | > 50 µg/mL | > 50 µg/mL | > 50 µg/mL | > 50 µg/mL | > 50 µg/mL | > 50 µg/mL | IC50 [3]: > 50 µg/mL; IC50 [4]: > 50 µg/mL; IC50 [5]: > 50 µg/mL; IC50 [6]: > 50 µg/mL; IC50 [13]: > 2000 nM
O=c1c2ccccc2sn1C1CCCCC1n1sc2ccccc2c1=O (configuration not stated) | > 50 µg/mL | > 50 µg/mL | > 50 µg/mL | > 50 µg/mL | > 50 µg/mL | > 50 µg/mL | 3.2 µg/mL (≈ 8.37 µM) | 3.4 µg/mL (≈ 8.89 µM) | 1.4 µg/mL (≈ 3.66 µM) | 2.3 µg/mL (≈ 6.01 µM) | 2.5 µg/mL (≈ 6.54 µM) | 3.7 µg/mL (≈ 9.67 µM) | > 50 µg/mL | > 50 µg/mL | > 50 µg/mL | > 50 µg/mL | > 50 µg/mL | > 50 µg/mL | > 50 µg/mL | > 50 µg/mL | IC50 [3]: > 50 µg/mL; IC50 [4]: > 50 µg/mL; IC50 [5]: > 50 µg/mL; IC50 [6]: > 50 µg/mL; IC50 [13]: > 2000 nM
O=c1c2ccccc2sn1Cc1ccc2c(c1)OCO2 | 0.7 µg/mL (≈ 2.45 µM) | 0.8 µg/mL (≈ 2.8 µM) | 0.5 µg/mL (≈ 1.75 µM) | 1.5 µg/mL (≈ 5.26 µM) | 1.7 µg/mL (≈ 5.96 µM) | > 50 µg/mL | 2.2 µg/mL (≈ 7.71 µM) | 2.6 µg/mL (≈ 9.11 µM) | 0.6 µg/mL (≈ 2.1 µM) | 1 µg/mL (≈ 3.5 µM) | 1.9 µg/mL (≈ 6.66 µM) | 2.5 µg/mL (≈ 8.76 µM) | > 50 µg/mL | > 50 µg/mL | > 50 µg/mL | > 50 µg/mL | > 50 µg/mL | > 50 µg/mL | 0.56 µg/mL (≈ 1.96 µM) | 0.8 µg/mL (≈ 2.8 µM) | IC50 [3]: 0.3 µg/mL (≈ 1.05 µM); IC50 [5]: 1.5 µg/mL (≈ 5.26 µM); IC50 [13]: > 2000 nM
CC(=O)Nc1ccccc1-n1sc2ccccc2c1=O | > 50 µg/mL | > 50 µg/mL | > 50 µg/mL | > 50 µg/mL | > 50 µg/mL | > 50 µg/mL | > 50 µg/mL | > 50 µg/mL | > 50 µg/mL | > 50 µg/mL | > 50 µg/mL | > 50 µg/mL | > 50 µg/mL | > 50 µg/mL | > 50 µg/mL | > 50 µg/mL | > 50 µg/mL | > 50 µg/mL | > 50 µg/mL | > 50 µg/mL | IC50 [3]: > 50 µg/mL; IC50 [4]: > 50 µg/mL; IC50 [5]: > 50 µg/mL; IC50 [6]: > 50 µg/mL; IC50 [13]: > 2000 nM
Nc1ccccc1-n1sc2ccccc2c1=O | 4.3 µg/mL (≈ 17.7 µM) | 2.3 µg/mL (≈ 9.49 µM) | 11.7 µg/mL (≈ 48.3 µM) | 3.3 µg/mL (≈ 13.6 µM) | 12.5 µg/mL (≈ 51.6 µM) | > 50 µg/mL | > 50 µg/mL | > 50 µg/mL | > 50 µg/mL | > 50 µg/mL | > 50 µg/mL | > 50 µg/mL | > 50 µg/mL | > 50 µg/mL | > 50 µg/mL | > 50 µg/mL | > 50 µg/mL | > 50 µg/mL | 2.6 µg/mL (≈ 10.7 µM) | 1.9 µg/mL (≈ 7.84 µM) | IC50 [3]: 5.7 µg/mL (≈ 23.5 µM); IC50 [6]: > 50 µg/mL; IC50 [13]: > 2000 nM
